# Measured values published in ChEMBL document CHEMBL1152649, “Synthesis, cytotoxicity and human telomerase inhibition activities of a series of 1,2-heteroannelated anthraquinones and anthra[1,2-d]imidazole-6,11-dione homologues” (2009).
# Columns and labels:
# [1] = Cytotoxicity against human H1299 cells at 1 uM after 48 hrs by MTT assay; assay type: functional; conditions: NCI-H1299, 48 h
# In short: (§1)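 H1299 non-small cell lung cancer cells were grown in RPMI 1640 with 10% FBS, penicillin and streptomycin at 37 °C under 5% CO2. About 2 × 10³ cells per well were seeded and left 24 h. Compounds were dissolved fresh in DMSO, diluted into complete medium and applied for 48 h. MTT was then added for 4 h at 37 °C, followed by lysis buffer (20% SDS, 50% DMF) for 16 h, and absorbance was read at 550 nm.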
# [2] = Cytotoxicity against human H1299 cells at 10 uM after 48 hrs by MTT assay; assay type: functional; conditions: NCI-H1299, 48 h; in short: as §1
# [3] = Cytotoxicity against human H1299 cells at 100 uM after 48 hrs by MTT assay; assay type: functional; conditions: NCI-H1299, 48 h; in short: as §1
# A549 = assay: Antiproliferative activity against human A549 cells assessed as cell growth at 10 uM; assay type: functional; conditions: read-out: Activity
# In short: (§2)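 NCI 60 cell line panel, single-dose screen (10^-5 M) run by the developmental therapeutics program protocol. Results are given as growth percent of treated cells relative to untreated control cells for each line.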
# HOP-62 = assay: Antiproliferative activity against human HOP62 cells assessed as cell growth at 10 uM; assay type: functional; conditions: read-out: Activity; in short: as §2
# [4] = Antiproliferative activity against human Hs 578T cells assessed as cell growth at 10 uM; assay type: functional; conditions: read-out: Activity; in short: as §2
# MDA-MB-231 = assay: Antiproliferative activity against human MDA-MB-231 cells assessed as cell growth at 10 uM; assay type: functional; conditions: read-out: Activity; in short: as §2
# MDA-MB-435 = assay: Antiproliferative activity against human MDA-MB-435 cells assessed as cell growth at 10 uM; assay type: functional; conditions: read-out: Activity; in short: as §2
# NCI/ADR-RES = assay: Antiproliferative activity against human NCI/ADR-RES cells assessed as cell growth at 10 uM; assay type: functional; conditions: read-out: Activity; in short: as §2
# T47D = assay: Antiproliferative activity against human T47D cells assessed as cell growth at 10 uM; assay type: functional; conditions: read-out: Activity
# In short: (§3)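 NCI 60 cell line panel, single dose (10^-5 M), run per the Developmental Therapeutics Program protocol (one dose mean graph). Each result is the growth percentage of treated cells relative to untreated control cells.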
# OVCAR-3 = assay: Antiproliferative activity against human OVCAR-3 cells assessed as cell growth at 10 uM; assay type: functional; conditions: read-out: Activity; in short: as §2
# OVCAR-4 = assay: Antiproliferative activity against human OVCAR4 cells assessed as cell growth at 10 uM; assay type: functional; conditions: read-out: Activity; in short: as §2
# OVCAR-5 = assay: Antiproliferative activity against human OVCAR5 cells assessed as cell growth at 10 uM; assay type: functional; conditions: read-out: Activity; in short: as §2
# OVCAR-8 = assay: Antiproliferative activity against human OVCAR8 cells assessed as cell growth at 10 uM; assay type: functional; conditions: read-out: Activity; in short: as §2
# CCRF-CEM = assay: Antiproliferative activity against human CCRF-CEM cells assessed as cell growth at 10 uM; assay type: functional; conditions: read-out: Activity; in short: as §2
# HL-60(TB) = assay: Antiproliferative activity against human HL-60(TB) cells assessed as cell growth at 10 uM; assay type: functional; conditions: read-out: Activity
# In short: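 NCI Developmental Therapeutics Program 60-cell-line one-dose screen at 10^-5 M. Readout is growth percentage of treated cells relative to untreated control cells.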
# K562 = assay: Antiproliferative activity against human K562 cells assessed as cell growth at 10 uM; assay type: functional; conditions: read-out: Activity; in short: as §2
# [5] = Antiproliferative activity against human RPMI8266 cells assessed as cell growth at 10 uM; assay type: functional; conditions: read-out: Activity; in short: as §2
# SR = assay: Antiproliferative activity against human SR cells assessed as cell growth at 10 uM; assay type: functional; conditions: read-out: Activity; in short: as §3
# 786-0 = assay: Antiproliferative activity against human 786-0 cells assessed as cell growth at 10 uM; assay type: functional; conditions: read-out: Activity; in short: as §2
# A498 = assay: Antiproliferative activity against human A498 cells assessed as cell growth at 10 uM; assay type: functional; conditions: read-out: Activity; in short: as §2
# ACHN = assay: Antiproliferative activity against human ACHN cells assessed as cell growth at 10 uM; assay type: functional; conditions: read-out: Activity; in short: as §2
# CAKI-1 = assay: Antiproliferative activity against human Caki1 cells assessed as cell growth at 10 uM; assay type: functional; conditions: read-out: Activity; in short: as §2
# SN12C = assay: Antiproliferative activity against human SN12C cells assessed as cell growth at 10 uM; assay type: functional; conditions: read-out: Activity; in short: as §2
# TK-10 = assay: Antiproliferative activity against human TK10 cells assessed as cell growth at 10 uM; assay type: functional; conditions: read-out: Activity; in short: as §3
# UO-31 = assay: Antiproliferative activity against human UO31 cells assessed as cell growth at 10 uM; assay type: functional; conditions: read-out: Activity; in short: as §3
# LOX IMVI = assay: Antiproliferative activity against human LOXIMVI cells assessed as cell growth at 10 uM; assay type: functional; conditions: read-out: Activity; in short: as §2
# M14 = assay: Antiproliferative activity against human M14 cells assessed as cell growth at 10 uM; assay type: functional; conditions: read-out: Activity; in short: as §2
# Malme-3M = assay: Antiproliferative activity against human MALME-3M cells assessed as cell growth at 10 uM; assay type: functional; conditions: read-out: Activity; in short: as §2
# SK-MEL-2 = assay: Antiproliferative activity against human SK-MEL-2 cells assessed as cell growth at 10 uM; assay type: functional; conditions: read-out: Activity; in short: as §2
# SK-MEL-28 = assay: Antiproliferative activity against human SK-MEL-28 cells assessed as cell growth at 10 uM; assay type: functional; conditions: read-out: Activity; in short: as §2
# SK-MEL-5 = assay: Antiproliferative activity against human SK-MEL-5 cells assessed as cell growth at 10 uM; assay type: functional; conditions: read-out: Activity; in short: as §2
# PC-3 = assay: Antiproliferative activity against human PC3 cells assessed as cell growth at 10 uM; assay type: functional; conditions: read-out: Activity; in short: as §2
# SF-268 = assay: Antiproliferative activity against human SF268 cells assessed as cell growth at 10 uM; assay type: functional; conditions: read-out: Activity; in short: as §2
# SF-295 = assay: Antiproliferative activity against human SF295 cells assessed as cell growth at 10 uM; assay type: functional; conditions: read-out: Activity; in short: as §2
# SNB-19 = assay: Antiproliferative activity against human SNB19 cells assessed as cell growth at 10 uM; assay type: functional; conditions: read-out: Activity; in short: as §2
# SNB-75 = assay: Antiproliferative activity against human SNB75 cells assessed as cell growth at 10 uM; assay type: functional; conditions: read-out: Activity; in short: as §3
# U-251 = assay: Antiproliferative activity against human U251 cells assessed as cell growth at 10 uM; assay type: functional; conditions: read-out: Activity; in short: as §3
# HOP-92 = assay: Antiproliferative activity against human HOP92 cells assessed as cell growth at 10 uM; assay type: functional; conditions: read-out: Activity; in short: as §2
# NCI-H23 = assay: Antiproliferative activity against human NCI-H23 cells assessed as cell growth at 10 uM; assay type: functional; conditions: read-out: Activity; in short: as §2
# NCI-H322M = assay: Antiproliferative activity against human NCI-H322M cells assessed as cell growth at 10 uM; assay type: functional; conditions: read-out: Activity; in short: as §2
# NCI-H460 = assay: Antiproliferative activity against human NCI-H460 cells assessed as cell growth at 10 uM; assay type: functional; conditions: read-out: Activity; in short: as §2
# NCI-H522 = assay: Antiproliferative activity against human NCI-H522 cells assessed as cell growth at 10 uM; assay type: functional; conditions: read-out: Activity; in short: as §2
# COLO 205 = assay: Antiproliferative activity against human COLO205 cells assessed as cell growth at 10 uM; assay type: functional; conditions: read-out: Activity; in short: as §2
# HCC 2998 = assay: Antiproliferative activity against human HCC2998 cells assessed as cell growth at 10 uM; assay type: functional; conditions: read-out: Activity; in short: as §2
# HCT-116 = assay: Antiproliferative activity against human HCT116 cells assessed as cell growth at 10 uM; assay type: functional; conditions: read-out: Activity; in short: as §2
# [6] = target: Telomerase reverse transcriptase (Homo sapiens) (UniProt O14746); assay: Inhibition of TERT in human H1299 cells assessed as residual transcriptional activity at 10 uM after 24 hrs by SEAP reporter gene assay; values are per cent of control
# Chain of Telomerase reverse transcriptase (Homo sapiens) (O14746 whole entry): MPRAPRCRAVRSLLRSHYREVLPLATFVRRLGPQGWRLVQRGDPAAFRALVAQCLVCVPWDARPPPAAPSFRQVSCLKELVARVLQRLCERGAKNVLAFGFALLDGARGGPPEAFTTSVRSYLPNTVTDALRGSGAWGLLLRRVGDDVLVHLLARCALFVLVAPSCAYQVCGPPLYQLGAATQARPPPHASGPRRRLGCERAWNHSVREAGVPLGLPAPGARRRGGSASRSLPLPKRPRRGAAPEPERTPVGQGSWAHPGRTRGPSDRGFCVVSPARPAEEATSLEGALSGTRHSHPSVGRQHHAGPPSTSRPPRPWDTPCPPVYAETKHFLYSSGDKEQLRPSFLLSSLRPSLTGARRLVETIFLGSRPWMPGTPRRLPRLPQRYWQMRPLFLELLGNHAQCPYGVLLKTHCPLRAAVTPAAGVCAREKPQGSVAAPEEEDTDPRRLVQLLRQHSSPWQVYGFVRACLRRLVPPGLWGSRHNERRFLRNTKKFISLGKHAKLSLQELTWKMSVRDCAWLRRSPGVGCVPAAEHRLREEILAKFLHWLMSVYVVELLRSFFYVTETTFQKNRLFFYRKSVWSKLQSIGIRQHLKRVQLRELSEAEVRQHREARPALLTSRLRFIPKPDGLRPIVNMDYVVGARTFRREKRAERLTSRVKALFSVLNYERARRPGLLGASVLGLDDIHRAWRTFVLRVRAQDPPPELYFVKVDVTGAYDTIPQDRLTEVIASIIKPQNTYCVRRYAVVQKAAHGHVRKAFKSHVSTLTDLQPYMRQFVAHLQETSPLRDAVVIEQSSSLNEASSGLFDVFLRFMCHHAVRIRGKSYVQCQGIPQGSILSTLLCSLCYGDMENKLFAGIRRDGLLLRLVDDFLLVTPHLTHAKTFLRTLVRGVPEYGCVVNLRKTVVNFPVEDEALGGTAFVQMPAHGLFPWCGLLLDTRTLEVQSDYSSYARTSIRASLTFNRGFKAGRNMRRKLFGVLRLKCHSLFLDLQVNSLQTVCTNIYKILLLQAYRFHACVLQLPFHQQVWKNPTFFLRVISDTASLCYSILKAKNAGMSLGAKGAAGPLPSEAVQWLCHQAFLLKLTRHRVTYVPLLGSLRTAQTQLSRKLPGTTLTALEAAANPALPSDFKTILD
structure (smiles),measurement,setting,value
O=C1c2ccccc2C(=O)c2c1ccc1nc(-c3ccc(Br)cc3)[nH]c21,viability at 1 µM,[1],96%
same,viability at 10 µM,[2],85%
same,viability at 100 µM,[3],20%
same,growth at 10 µM,A549,95%
same,growth at 10 µM,HOP-62,104%
same,growth at 10 µM,[4],181%
same,growth at 10 µM,MDA-MB-231,92.3%
same,growth at 10 µM,MDA-MB-435,110%
same,growth at 10 µM,NCI/ADR-RES,93.7%
same,growth at 10 µM,T47D,97.3%
same,growth at 10 µM,OVCAR-3,100%
same,growth at 10 µM,OVCAR-4,94.1%
same,growth at 10 µM,OVCAR-5,93.2%
same,growth at 10 µM,OVCAR-8,96.3%
same,growth at 10 µM,CCRF-CEM,98.7%
same,growth at 10 µM,HL-60(TB),100%
same,growth at 10 µM,K562,109%
same,growth at 10 µM,[5],95.2%
same,growth at 10 µM,SR,92.4%
same,growth at 10 µM,786-0,111%
same,growth at 10 µM,A498,117%
same,growth at 10 µM,ACHN,91.4%
same,growth at 10 µM,CAKI-1,86.6%
same,growth at 10 µM,SN12C,112%
same,growth at 10 µM,TK-10,280%
same,growth at 10 µM,UO-31,66.2%
same,growth at 10 µM,LOX IMVI,102%
same,growth at 10 µM,M14,102%
same,growth at 10 µM,Malme-3M,224%
same,growth at 10 µM,SK-MEL-2,72.2%
same,growth at 10 µM,SK-MEL-28,131%
same,growth at 10 µM,SK-MEL-5,87.1%
same,growth at 10 µM,PC-3,88.7%
same,growth at 10 µM,SF-268,106%
same,growth at 10 µM,SF-295,119%
same,growth at 10 µM,SNB-19,101%
same,growth at 10 µM,SNB-75,87.3%
same,growth at 10 µM,U-251,105%
same,growth at 10 µM,HOP-92,83.5%
same,growth at 10 µM,NCI-H23,93.1%
same,growth at 10 µM,NCI-H322M,167%
same,growth at 10 µM,NCI-H460,96.2%
same,growth at 10 µM,NCI-H522,76.5%
same,growth at 10 µM,COLO 205,110%
same,growth at 10 µM,HCC 2998,98.1%
same,growth at 10 µM,HCT-116,99.6%
same,residual activity,[6],71%
